Results: ChEMBL document CHEMBL5335802, “Lead Optimization of the 5-Phenylpyrazolopyrimidinone NPD-2975 toward Compounds with Improved Antitrypanosomal Efficacy” (J Med Chem, 2024)
Activity calls are given as the source filed them. No cut-off for these calls is given here.

How the values were obtained:
[1] = Cytotoxicity against human MRC5 cells incubated for 3 days by resazurin reagent fluorimetric analysis; assay type: toxicity, cell-based
[2] = Metabolic stability in mouse liver microsomes assessed as parent compound remaining in phase-II metabolism measured after 1 hr; assay type: ADME, Microsome; conditions: read-out: Stability
[3] = Metabolic stability in human liver microsomes assessed as drug metabolism in phase-I stage; assay type: ADME, Microsome
[4] = Metabolic stability in human liver microsomes assessed as parent compound remaining in phase-II metabolism measured after 1 hr; assay type: ADME, Microsome; conditions: read-out: Stability
[5] = Cytotoxicity against mouse Peritoneal macrophage cell incubated for 3 days by resazurin reagent fluorimetric analysis; assay type: toxicity, cell-based; conditions: peritoneal macrophages
Trypanosoma brucei [6] = assay: Antitrypanosomal activity against Trypanosoma brucei assessed as inhibition of parasite growth incubated for 72 hrs by resazurin reagent fluorimetric analysis; assay type: functional, organism-based
[7] = Toxicity in mouse infected with Trypanosoma brucei Squib 427 trypomastigotes assessed as animal death at 10 mg/kg,po bid administrated for 5 consecutive days measured after 60 days; assay type: organism-based; conditions: in vivo, 1440 h, time 60 day
Trypanosoma brucei [8] = assay: Antitrypanosomal activity against Trypanosoma brucei Squib 427 trypomastigotes infected in mouse model assessed as reduction in parasite growth in fat at 50 mg/kg,po bid administrated for 5 consecutive days by SL-RNA qPCR assay; assay type: functional, organism-based
How it was run: (§1)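 Surviving mice from the acute infection model (PO b.i.d., 5 days, PEG400) tested by SL-RNA qPCR. Peripheral blood erythrocyte-lysed before RNA extraction. Mice sedated with ketamine/xylazine and perfused; fat, brain and spleen pieces held in RNAlater overnight at 4 °C. Activation 10 min 45 °C, 10 min 95 °C; 40 cycles 95/50/60 °C, 15 s each; melting curve. Eef2 qPCR confirmed RNA extraction.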

Trypanosoma brucei [9] = assay: Antitrypanosomal activity against Trypanosoma brucei Squib 427 trypomastigotes infected in mouse model assessed as reduction in parasite growth in blood at 50 mg/kg,po bid administrated for 5 consecutive days by SL-RNA qPCR assay; assay type: functional, organism-based; how it was run: as §1
Trypanosoma brucei [10] = assay: Antitrypanosomal activity against Trypanosoma brucei Squib 427 trypomastigotes infected in mouse model assessed as reduction in parasitemia at 25 mg/kg,po bid administrated for 5 consecutive days; assay type: functional, organism-based
How it was run: (§2)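 Female Swiss mice (15-20 g), three per group, infected IP with 10^4 T. brucei Squib 427 trypomastigotes. Dosing PO b.i.d. for 5 days in PEG400; first dose 30 min before infection. Vehicle and suramin (10 mg/kg IP s.i.d., 5 days) controls. Parasitemia counted microscopically in tail-vein blood drops at several time points up to 63 dpi. Clinical or adverse effects observed.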

Trypanosoma brucei [11] = assay: Antitrypanosomal activity against Trypanosoma brucei Squib 427 trypomastigotes infected in mouse model assessed as reduction in parasite growth in spleen at 50 mg/kg,po bid administrated for 5 consecutive days by SL-RNA qPCR assay; assay type: functional, organism-based; how it was run: as §1
Trypanosoma brucei [12] = assay: Antitrypanosomal activity against Trypanosoma brucei Squib 427 trypomastigotes infected in mouse model assessed as reduction in parasite growth in blood at 25 mg/kg,po bid administrated for 5 consecutive days by SL-RNA qPCR assay; assay type: functional, organism-based; how it was run: as §1
[13] = Toxicity in mouse infected with Trypanosoma brucei Squib 427 trypomastigotes assessed as animal death at 25 mg/kg,po bid administrated for 5 consecutive days; assay type: organism-based; conditions: in vivo
How it was run: (§3)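 Female Swiss mice (15-20 g), groups of three, infected IP with 10⁴ T. brucei Squib 427 trypomastigotes. Compound given PO b.i.d. for 5 days in PEG400 (formulated at 12.5 and 6.25 mg/mL, up to 100 μL/25 g body weight). First dose 30 min before infection. PEG400 vehicle control group included. Animals observed for clinical or adverse effects and survival; tail-vein parasitemia checked microscopically until 63 dpi.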

Trypanosoma brucei [14] = assay: Antitrypanosomal activity against Trypanosoma brucei Squib 427 trypomastigotes infected in mouse model assessed as reduction in parasite growth in spleen at 25 mg/kg,po bid administrated for 5 consecutive days by SL-RNA qPCR assay; assay type: functional, organism-based; how it was run: as §1
[15] = Toxicity in mouse infected with Trypanosoma brucei Squib 427 trypomastigotes assessed as animal death at 50 mg/kg,po bid administrated for 5 consecutive days measured after 60 days; assay type: organism-based; conditions: in vivo, 1440 h, time 60 day; how it was run: as §3
Trypanosoma brucei [16] = assay: Antitrypanosomal activity against Trypanosoma brucei Squib 427 trypomastigotes infected in mouse model assessed as reduction in parasite growth in fat at 25 mg/kg,po bid administrated for 5 consecutive days by SL-RNA qPCR assay; assay type: functional, organism-based; how it was run: as §1
Trypanosoma brucei [17] = assay: Antitrypanosomal activity against Trypanosoma brucei Squib 427 trypomastigotes infected in mouse model assessed as reduction in parasite growth in brain at 25 mg/kg,po bid administrated for 5 consecutive days by SL-RNA qPCR assay; assay type: functional, organism-based; how it was run: as §1
Trypanosoma brucei [18] = assay: Antitrypanosomal activity against Trypanosoma brucei Squib 427 trypomastigotes infected in mouse model assessed as reduction in parasite growth in brain at 50 mg/kg,po bid administrated for 5 consecutive days by SL-RNA qPCR assay; assay type: functional, organism-based; how it was run: as §1
Trypanosoma brucei [19] = assay: Antitrypanosomal activity against Trypanosoma brucei Squib 427 trypomastigotes infected in mouse model assessed as reduction in parasitemia at 50 mg/kg,po bid administrated for 5 consecutive days by microscopic analysis; assay type: functional, organism-based; how it was run: as §2
Plasmodium falciparum = assay: Antiplasmodial activity against Plasmodium falciparum assessed as inhibition of parasite growth incubated for 72 hrs by resazurin reagent fluorimetric analysis; assay type: functional, organism-based

Which IC50 at 3 days [1] does the source give for `CC(C)c1[nH]nc2c(=O)n(C)c(-c3ccc(F)cc3)nc12` here?
The IC50 at 3 days was > 63.1 µM.

For `O=c1[nH]c(-c2ccc(F)cc2)nc2c(C3CCCC3)n[nH]c12`, which remaining at 1 h [2] is on record?
Its remaining at 1 h is 69%.

What about the IC50 at 3 days [1] of the same molecule?
Its IC50 at 3 days is > 63.1 µM.

And the Stability [3]?
Its Stability is “Stable”.

And the remaining at 1 h [4]?
Its remaining at 1 h is 69%.

And the IC50 at 3 days [5]?
The IC50 at 3 days was > 63.1 µM.

Which IC50 at 3 days [1] does the source give for `CC(C)c1nn(C)c2c(=O)[nH]c(-c3ccc(F)cc3)nc12` here?
Its IC50 at 3 days is > 63.1 µM.

And the IC50 (Trypanosoma brucei [6]; read-out: pIC50 (converted))?
The IC50 was 0.0794 µM.

With `CC(C)c1nn(CCO)c2c(=O)[nH]c(-c3ccc(F)cc3)nc12` as the molecule, how does the IC50 at 3 days [1] read?
Its IC50 at 3 days is > 63.1 µM.

For `COCCn1nc(C(C)C)c2nc(-c3ccc(F)cc3)[nH]c(=O)c21`, which IC50 at 3 days [1] is on record?
Its IC50 at 3 days is > 63.1 µM.

What does the source list for `O=c1[nH]c(-c2ccc(F)cc2)nc2c(C3CCCCC3)n[nH]c12`?
IC50 at 3 days [1]: > 63.1 µM; IC50 (Trypanosoma brucei [6]; read-out: pIC50 (converted)): 0.0398 µM

For `CC(C)c1c2nc(-c3ccc(F)cc3)[nH]c(=O)c2nn1C`, which IC50 at 3 days [1] is on record?
Its IC50 at 3 days is > 63.1 µM.

With `O=c1[nH]c(-c2ccc(F)cc2)nc2cn[nH]c12` as the molecule, how does the IC50 at 3 days [1] read?
Its IC50 at 3 days is > 63.1 µM.

With `Cc1ccc(C(=O)Nc2ccc(S(=O)(=O)O)c3cc(S(=O)(=O)O)cc(S(=O)(=O)O)c23)cc1NC(=O)c1cccc(NC(=O)Nc2cccc(C(=O)Nc3cc(C(=O)Nc4ccc(S(=O)(=O)O)c5cc(S(=O)(=O)O)cc(S(=O)(=O)O)c45)ccc3C)c2)c1` [SURAMIN] as the molecule, how does the Activity [7] read?
Its Activity is “Non-Toxic”.

With `COc1ccc(CCn2nc(C(C)C)c3nc(-c4ccc(F)cc4)[nH]c(=O)c32)cc1` as the molecule, how does the IC50 at 3 days [1] read?
The IC50 at 3 days was > 63.1 µM.

What about the IC50 (Trypanosoma brucei [6]; read-out: IC50) of the same molecule?
Its IC50 is 3.2 µM.

And the IC50 (Trypanosoma brucei [6]; read-out: pIC50 (converted))?
The IC50 was 3.16 µM.

Which IC50 at 3 days [1] does the source give for `Cc1n[nH]c2c(=O)[nH]c(-c3ccc(F)cc3)nc12` here?
Its IC50 at 3 days is > 63.1 µM.

For `CCCn1nc(C(C)C)c2nc(-c3ccc(F)cc3)[nH]c(=O)c21`, which IC50 at 3 days [1] is on record?
Its IC50 at 3 days is > 63.1 µM.

Which IC50 at 3 days [1] does the source give for `CCn1nc(C(C)C)c2nc(-c3ccc(F)cc3)[nH]c(=O)c21` here?
The IC50 at 3 days was > 63.1 µM.

Which results are given for `CC(C)(C)c1n[nH]c2c(=O)[nH]c(-c3ccc(F)cc3)nc12`?
Activity (Trypanosoma brucei [8]): Active; Activity (Trypanosoma brucei [9]): Active; Activity (Trypanosoma brucei [10]): Active; remaining at 1 h [2]: 69%; Activity (Trypanosoma brucei [11]): Active; Activity (Trypanosoma brucei [12]): Active; IC50 at 3 days [1]: > 63.1 µM; Activity [13]: Non-Toxic; Activity (Trypanosoma brucei [14]): Active; Activity [15]: Non-Toxic; Activity (Trypanosoma brucei [16]): Active; Stability [3]: Stable; Activity (Trypanosoma brucei [17]): Active; remaining at 1 h [4]: 69%; Activity (Trypanosoma brucei [18]): Active; Activity (Trypanosoma brucei [19]): Active; IC50 at 3 days [5]: > 63.1 µM

For `CC(C)c1n[nH]c2c(=O)[nH]c(Cc3ccccc3)nc12`, which IC50 (Plasmodium falciparum) is on record?
The IC50 was 1.26 µM.

For `CCc1n[nH]c2c(=O)[nH]c(-c3ccc(F)cc3)nc12`, which IC50 at 3 days [1] is on record?
Its IC50 at 3 days is > 63.1 µM.

With `CC(C)c1n[nH]c2c(=O)[nH]c(-c3ccc(F)cc3)nc12` as the molecule, how does the remaining at 1 h [2] read?
The remaining at 1 h was 69%.

And the Stability [3]?
The Stability was “Stable”.

And the remaining at 1 h [4]?
Its remaining at 1 h is 69%.

Which IC50 at 3 days [1] does the source give for `O=c1[nH]c(-c2ccc(F)cc2)nc2c(-c3ccccc3)n[nH]c12` here?
The IC50 at 3 days was > 63.1 µM.

What about the IC50 (Trypanosoma brucei [6]; read-out: pIC50 (converted)) of the same molecule?
The IC50 was 0.0501 µM.

Which IC50 at 3 days [1] does the source give for `CC(C)c1nn(CCC(N)=O)c2c(=O)[nH]c(-c3ccc(F)cc3)nc12` here?
The IC50 at 3 days was > 63.1 µM.

With `CC(C)c1nn(C(C)C)c2c(=O)[nH]c(-c3ccc(F)cc3)nc12` as the molecule, how does the IC50 at 3 days [1] read?
Its IC50 at 3 days is > 63.1 µM.
